In general, Ki refers to the equilibrium dissociation constant of an inhibitor or competing ligand from its target.

The target of experiment [1] is T1, D(2) dopamine receptor (Homo sapiens, UniProt P14416). The experiment in a line: Displacement of [3H]-spiperone from human dopamine D2L receptor expressed in CHO cell membranes after 3 hrs by liquid scintillation counting analysis. In a few lines:
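Competition against the radiolabeled antagonist [3H]spiperone at human D2L receptor in FlpIn CHO cell membranes. Affinity is reported as Ki.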
A general note: Displacement assays read how much labelled ligand stays bound in the presence of the test substance.

The target of experiment [2] is T1, D(2) dopamine receptor. The experiment in a line: Agonist activity at human dopamine D2L receptor expressed in CHO […] assessed as inhibition of forskolin-stimulated cAMP production after 30 mins by Alphascreen assay. Format: functional, cell-based. The method in brief:
(§1)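 Concentration-response curves are fitted to the operational model of agonism to derive functional affinity (pKA) and efficacy (τ). The transduction coefficient log(τ/KA) is calculated per pathway, and bias is expressed as ΔΔlog(τ/KA). Statistical comparison uses Student's t-test.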
On the technique in general: Cyclic AMP is a second messenger, typically raised through Gs and lowered through Gi signalling.

Experiment [3] has as its target T1, D(2) dopamine receptor. The experiment in a line: Agonist activity at human dopamine D2L receptor expressed in CHO […] assessed as phosphorylation of ERK1/2 by Alphascreen assay. Format: cell-based. In a few lines:
as §1
In general terms: Bead proximity is the source of the signal in Alpha formats.

For experiment [4], the target named is T1, D(2) dopamine receptor. The following applies: CHO.

T1 sequence (P14416 whole entry): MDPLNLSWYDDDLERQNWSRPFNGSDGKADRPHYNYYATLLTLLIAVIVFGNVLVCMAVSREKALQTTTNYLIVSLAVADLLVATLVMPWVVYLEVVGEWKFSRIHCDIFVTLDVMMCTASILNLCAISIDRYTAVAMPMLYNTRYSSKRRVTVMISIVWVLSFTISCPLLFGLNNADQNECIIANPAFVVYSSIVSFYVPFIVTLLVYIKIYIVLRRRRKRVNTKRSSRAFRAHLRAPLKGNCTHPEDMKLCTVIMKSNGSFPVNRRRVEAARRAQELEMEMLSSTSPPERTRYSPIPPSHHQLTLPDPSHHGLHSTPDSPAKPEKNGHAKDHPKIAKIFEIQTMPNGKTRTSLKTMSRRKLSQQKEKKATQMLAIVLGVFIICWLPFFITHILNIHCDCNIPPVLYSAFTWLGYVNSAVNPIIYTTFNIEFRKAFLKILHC

`CC(C)(C)OC(=O)N[C@H]1CC[C@H](CCN2CCc3ccc([N+](=O)[O-])cc3C2)CC1` showed a Ki in experiment [1] of 380 nM.

Consider `CC(C)(C)NC(=O)N[C@H]1CC[C@H](CCN2CCc3ccccc3C2)CC1`, for which, in experiment [2], the pKA was found to be 6.72. This compound gave a Ki in experiment [1] of 245 nM.

`CN(C)C(=O)N[C@H]1CC[C@H](CCN2CCN(c3cccc(Cl)c3Cl)CC2)CC1`: in experiment [3], the pKA amounted to 7.61.

Turning to `CC(C)(C)OC(=O)N[C@H]1CC[C@H](CN2CCc3ccccc3C2)CC1`, the pKA in experiment [2] was found to be 7.18; in experiment [3], 7.48. This compound showed an inhibition constant (Ki) in experiment [1] of 355 nM.

With `CC(C)(C)OC(=O)N[C@H]1CC[C@@H](CCN2CCc3ccccc3C2)CC1`, the pKA in experiment [2] was 7.34.

Consider `CC(C)OC(=O)N[C@H]1CC[C@H](CCN2CCc3ccccc3C2)CC1`, for which, in experiment [2], the pKA stood at 6.3. The inhibition constant Ki in experiment [1] was 1480 nM.

As for `CN(C)C(=O)NC[C@H]1CC[C@H](CN2CCN(c3cccc(Cl)c3Cl)CC2)CC1`, the pKA in experiment [2] was found to be 6.92; in experiment [3], 7.56. The inhibition constant (Ki) in experiment [1] was 42.7 nM.

With `CN(C)C(=O)N[C@H]1CC[C@H](CCN2CCc3ccccc3C2)CC1`, the pKA in experiment [2] amounted to 7.19.

For the compound `CC(C)(C)OC(=O)N[C@H]1CC[C@H](CCN2CCCN(c3cccc(Cl)c3Cl)CC2)CC1`, the inhibition constant Ki in experiment [1] was 10.5 nM.

As for `CC(C)(C)OC(=O)NC[C@H]1CC[C@H](CN2CCc3ccccc3C2)CC1`, the pKA was 6.82 in experiment [2] and 6.69 in experiment [3]. The compound also had a Ki in experiment [1] of 1150 nM.

In the case of `CC(C)COC(=O)N[C@H]1CC[C@H](CCN2CCc3ccccc3C2)CC1`, the pKA in experiment [2] turned out to be 6.05. In experiment [1], the Ki is 5250 nM.

For `CC(C)(C)OC(=O)N[C@H]1CC[C@H](CCN2CCc3ccccc3C2)CC1`, the pKA stood at 6.45 in experiment [2] and 7.1 in experiment [3].

Take `CC(C)(C)OC(=O)N[C@H]1CC[C@H](CN2CCN(c3cccc(Cl)c3Cl)CC2)CC1`: the pKA in experiment [2] was found to be 6.27; in experiment [3], 5.43. Besides, the inhibition constant Ki in experiment [1] was 309 nM.

`CC(=O)N[C@H]1CC[C@H](CCN2CCc3ccccc3C2)CC1`: the pKA in experiment [2] turned out to be 6.85.

For `CC(C)(C)OC(=O)NC[C@H]1CC[C@H](CN2CCN(c3cccc(Cl)c3Cl)CC2)CC1`, the pKA in experiment [2] was found to be 6.95; in experiment [3], 6.86. The same compound had an inhibitory constant (Ki) in experiment [1] of 148 nM.

For `CN(C)C(=O)N[C@H]1CC[C@@H](CCN2CCc3ccccc3C2)CC1`, in experiment [2], the pKA is 6.96.

In experiment [4], `NCCc1ccc(O)c(O)c1` showed a KiH of 58 nM and a KiL of 3.42 µM.

As for `CC(C)(C)OC(=O)N[C@H]1CC[C@H](CCN2CCN(c3cccc(Cl)c3Cl)CC2)CC1`, the values for the pKA in experiment [2] and in experiment [3] were 7.11 and 7.51, respectively.

As to `CC(=O)N[C@H]1CC[C@H](CCN2CCc3ccc(C#N)cc3C2)CC1`, the affinity in experiment [1], expressed as Ki, was 23.4 nM.

For `O=C(N[C@H]1CC[C@H](CCN2CCc3ccccc3C2)CC1)Oc1ccccc1`, in experiment [2], the pKA came out at 5.67. Further, in experiment [1], the Ki is 912 nM.

`CC(C)(C)OC(=O)N[C@H]1CC[C@@H](CCN2CCN(c3cccc(Cl)c3Cl)CC2)CC1`: the pKA in experiment [2] turned out to be 6.73; in experiment [3], 6.79.

As to `CCOC(=O)N[C@H]1CC[C@H](CCN2CCc3ccccc3C2)CC1`, the pKA in experiment [2] was found to be 7.23.

For the compound `CC(C)(C)OC(=O)N[C@H]1CC[C@H](CCN2CCc3ccc(C#N)cc3C2)CC1`, in experiment [2], the pKA amounted to 6.81. This compound also showed a Ki in experiment [1] of 2240 nM.

For `CC(C)(C)OC(=O)Nc1ccc(CCN2CCc3ccccc3C2)cc1`, the pKA in experiment [2] is 5.95. In experiment [1], this compound gave a Ki of 550 nM.

The values above are taken from ChEMBL document CHEMBL3085627 (J Med Chem, 2013).
